Data on three compounds can be found in ChEMBL document CHEMBL1145909, “Optically active mexiletine analogues as stereoselective blockers of voltage-gated Na(+) channels” (J Med Chem, 2003).

Test [1] can be described thus: Half-maximal concentration producing a phasic block (cumulative sodium current reduction at 10 HZ stimulation frequency) in Rana esculenta muscle. Type of test: functional, tissue-based, Muscle tissue. Summed up:
(§1)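 Three-vaseline-gap voltage clamp on single fibers microdissected from the ventral branch of Rana esculenta semitendinosus. After 10 min equilibration, Na⁺ currents recorded at 10 °C from a holding potential of -100 mV. Compounds diluted daily from stocks in physiological/external solution, DMSO at most 0.2%. IC50 from a nonlinear least-squares fit of concentration-response curves; data as mean ± SEM.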

A short description of test [2]: Half-maximal concentration producing a tonic block (blocking sodium channels at resting conditions during infrequent depolarizing pulses) in Rana esculenta muscle. Type of test: functional, tissue-based, Muscle tissue. Summed up: as §1
Test [3] has as its system Pelophylax lessonae. Briefly: Ratio of the concentrations of tonic block to that of phasic block. Type of test: functional.
Test [4] concerns Pelophylax lessonae. Briefly: Relative potency producing phasic block, relative to mexileitine.

Consider `Cc1cccc(C)c1OC[C@@H](C)N` [(R)-MEXILETINE], for which the IC50 (in general, the point on the concentration scale where inhibition reaches its midpoint) in test [1] was 23 µM; in test [2], 54 µM. In addition, the Ratio in test [3] is 2. This compound had a Relative potency in test [4] of 1.
Turning to `Cc1cccc(C)c1OC[C@H](C)N` [(S)-MEXILETINE], the figures for the IC50 in test [1] and in test [2] were 27 µM and 114 µM, respectively. For the same compound, the Ratio in test [3] was 4. Also, the Relative potency in test [4] came out at 1.
On to `Cc1cccc(C)c1OCC(C)N` (stereo unspecified) [MEXILETINE], for which the IC50 in test [1] was found to be 29 µM; in test [2], 83 µM. Moreover, in test [3], the Ratio was 3.
